The source of these data is ChEMBL document CHEMBL3393024, “Multidrug resistance-reversal effects of resin glycosides from Dichondra repens” (Bioorg Med Chem Lett, 2015).

The nature of assay [1]: Cytotoxicity against human KB/VCR cells at 25 uM after 72 hrs by SRB method. Type of assay: functional. In a few lines:
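Test sample was given alone at 25 µM, and cytotoxicity was expressed as percent inhibition ratio.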

Assay [2] in a line: Resistance factor, ratio of vincristine IC50 to vincristine IC50 in presence of compound for human KB/VCR cells. Type of assay: functional. In a few lines:
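Vincristine was serially diluted from 0.125 to 1 µM and tested with or without 25 µM test sample. Resistance factor is the vincristine IC50 alone divided by the vincristine IC50 with sample.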

Assay [3] is described as follows: Cytotoxicity against human KB/VCR cells at 10 uM after 72 hrs by SRB method. Type of assay: functional. Background: In SRB staining, fixed cells bind dye roughly in proportion to their protein.
A short description of assay [4]: Cytotoxicity against human KB/VCR cells after 72 hrs by SRB method. Type of assay: functional, cell-based.

By inhibition is commonly meant the change of the read-out against control, counted positive when it falls. Read a high inhibition as strong suppression. In general, IC50 refers to the point on the concentration scale where inhibition reaches its midpoint. A low value points to inhibition by little substance.

For `CCC[C@H](O)CCCCCCCCCC(=O)O[C@H]1[C@H](O[C@H]2C(O)O[C@H](CO)[C@@H](O)[C@@H]2O)O[C@@H](C)[C@@H](OC(=O)[C@H](C)[C@@H](C)O)[C@H]1O[C@@H]1O[C@@H](C)[C@H](O)[C@@H](O)[C@H]1O` (some centres not stated), the inhibition at 25 µM in assay [1] came out at 1.64%. The “Ratio IC50” value in assay [2] turned out to be 1.03. Taken in the same sequence, the figures for `CCCCC[C@@H](CCCCCCCCCC(=O)O)O[C@@H]1O[C@H](CO[C@@H]2O[C@@H](C)[C@H](O)[C@@H](O)[C@H]2OC(=O)[C@H](C)[C@@H](C)O)[C@@H](O)[C@H](O)[C@H]1O[C@@H]1O[C@H](CO)[C@@H](O[C@@H]2O[C@@H](C)[C@H](O)[C@@H](OC(=O)[C@H](C)[C@@H](C)O)[C@H]2O)[C@H](O)[C@H]1O` were 2.52% and 1.19. On to `COc1ccc(CCN(C)CCCC(C#N)(c2ccc(OC)c(OC)c2)C(C)C)cc1OC` (configuration not stated), for which the inhibition at 10 µM in assay [3] was determined as 0.45%.

On to `CCCCC[C@H](O)CCCCCCCC(=O)O[C@H]1[C@H](O[C@H]2C(O)O[C@H](COC(C)=O)[C@@H](O)[C@@H]2O)O[C@@H](C)[C@@H](OC(=O)[C@H](C)[C@@H](C)O)[C@H]1O[C@@H]1O[C@@H](C)[C@H](O)[C@@H](O)[C@H]1O` (some centres not stated), for which the inhibition at 25 µM in assay [1] was 0.85%. Also, the “Ratio IC50” value in assay [2] is listed as 1.36.

The compound `CC[C@]1(O)C[C@H]2CN(CCc3c([nH]c4ccccc34)[C@@](C(=O)OC)(c3cc4c(cc3OC)N(C=O)[C@H]3[C@@](O)(C(=O)OC)[C@H](OC(C)=O)[C@]5(CC)C=CCN6CC[C@]43[C@@H]65)C2)C1` [VINCRISTINE] gave an IC50 in assay [4] of 570 nM.

As for `CCCCC[C@H](O)CCCCCCCCCC(=O)O[C@H]1[C@H](O[C@H]2C(O)O[C@H](CO)[C@@H](O)[C@@H]2O)O[C@@H](C)[C@H](OC(=O)[C@H](C)[C@@H](C)O)[C@H]1O[C@@H]1O[C@@H](C)[C@H](O)[C@@H](O)[C@H]1O` (some centres not stated), in assay [1], 25 µM produced 1.35% inhibition. Moreover, in assay [2], the “Ratio IC50” value is 1.78.

In the case of `CCCCC[C@@H](CCCCCCC[C@H](O)CC(=O)O)O[C@@H]1O[C@H](CO[C@@H]2O[C@@H](C)[C@H](O)[C@@H](O)[C@H]2OC(=O)[C@H](C)[C@@H](C)O)[C@@H](O)[C@H](O)[C@H]1O[C@@H]1O[C@H](CO)[C@@H](O[C@@H]2O[C@@H](C)[C@H](O)[C@@H](OC(=O)[C@H](C)[C@@H](C)O)[C@H]2O)[C@H](O)[C@H]1O`, 25 µM produced 0.83% inhibition in assay [1]. The “Ratio IC50” value in assay [2] was 1.32.
